Source: paper PMC9321909 (British Journal of Haematology, 2022)

Test system: relapsed/refractory B‐cell malignancies
Experiment: Anti-tumour activity assessment by disease-specific tumour response criteria
Format: in vivo, human (Chinese patients)
Outline: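 Oral test compound at 320 mg QD or 160 mg BID until progression or unacceptable toxicity. Investigators assessed response every 12 weeks for one year after the first dose, then every 24 weeks. Criteria were iwCLL for CLL, NCI Working Group NHL criteria for SLL, FL, MZL and MCL, and International Workshops on WM criteria for WM. 95% CIs for rates were computed by Clopper–Pearson.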

[1] = part I, 160 mg BID, CLL/SLL (n = 5)
[2] = part I, 160 mg BID, NHL (n = 5)
[3] = part I, 160 mg BID, Total (N = 11)
[4] = part I, 320 mg QD, CLL/SLL (n = 4)
[5] = part I, 320 mg QD, Total (N = 10)

## C=CC(=O)N1CCC([C@@H]2CCNc3c(C(N)=O)c(-c4ccc(Oc5ccccc5)cc4)nn32)CC1 [zanubrutinib]
CLL/SLL (n = 9)
  Best overall response: CR: 3 (33.3) n (%)
  Best overall response: CRi: 0 (0.0) n (%)
  Best overall response: Discontinued prior to first assessment: 0 (0.0) n (%)
  Best overall response: MR: 0 (0.0) n (%)
  Best overall response: PD: 0 (0.0) n (%)
  Best overall response: PR: 5 (55.6) n (%)
  Best overall response: PR‐L: 1 (11.1) n (%)
  Best overall response: Stable disease: 0 (0.0) n (%)
  Best overall response: VGPR: 0 (0.0) n (%)
  Complete response rate: 3 (33.3) n (%)
  Overall response rate: 9 (100.0) n (%)
  Partial response rate (PR or better): 8 (88.9) n (%)
CLL/SLL patients
  median PFS: 44.3 months
FL (n = 26)
  Best overall response: CR: 4 (15.4) n (%)
  Best overall response: CRi: 0 (0.0) n (%)
  Best overall response: Discontinued prior to first assessment: 3 (11.5) n (%)
  Best overall response: MR: 0 (0.0) n (%)
  Best overall response: PD: 4 (15.4) n (%)
  Best overall response: PR: 8 (30.8) n (%)
  Best overall response: PR‐L: 0 (0.0) n (%)
  Best overall response: Stable disease: 7 (26.9) n (%)
  Best overall response: VGPR: 0 (0.0) n (%)
  Complete response rate: 4 (15.4) n (%)
  Overall response rate: 12 (46.2) n (%)
  Partial response rate (PR or better): 12 (46.2) n (%)
MCL (n = 2)
  Best overall response: CR: 1 (50.0) n (%)
  Best overall response: CRi: 0 (0.0) n (%)
  Best overall response: Discontinued prior to first assessment: 0 (0.0) n (%)
  Best overall response: MR: 0 (0.0) n (%)
  Best overall response: PD: 0 (0.0) n (%)
  Best overall response: PR: 0 (0.0) n (%)
  Best overall response: PR‐L: 0 (0.0) n (%)
  Best overall response: Stable disease: 1 (50.0) n (%)
  Best overall response: VGPR: 0 (0.0) n (%)
  Complete response rate: 1 (50.0) n (%)
  Overall response rate: 1 (50.0) n (%)
  Partial response rate (PR or better): 1 (50.0) n (%)
MZL (n = 5)
  Best overall response: CR: 0 (0.0) n (%)
  Best overall response: CRi: 0 (0.0) n (%)
  Best overall response: Discontinued prior to first assessment: 2 (40.0) n (%)
  Best overall response: MR: 0 (0.0) n (%)
  Best overall response: PD: 0 (0.0) n (%)
  Best overall response: PR: 0 (0.0) n (%)
  Best overall response: PR‐L: 0 (0.0) n (%)
  Best overall response: Stable disease: 3 (60.0) n (%)
  Best overall response: VGPR: 0 (0.0) n (%)
  Complete response rate: 0 (0.0) n (%)
  Overall response rate: 0 (0.0) n (%)
  Partial response rate (PR or better): 0 (0.0) n (%)
Total (N = 44)
  Best overall response: CR: 8 (18.2) n (%)
  Best overall response: CRi: 0 (0.0) n (%)
  Best overall response: Discontinued prior to first assessment: 5 (11.4) n (%)
  Best overall response: MR: 0 (0.0) n (%)
  Best overall response: PD: 4 (9.1) n (%)
  Best overall response: PR: 14 (31.8) n (%)
  Best overall response: PR‐L: 1 (2.3) n (%)
  Best overall response: Stable disease: 12 (27.3) n (%)
  Best overall response: VGPR: 0 (0.0) n (%)
  Complete response rate: 8 (18.2) n (%)
  Overall response rate: 23 (52.3) n (%)
  Partial response rate (PR or better): 22 (50.0) n (%)
WM (n = 2)
  Best overall response: CR: 0 (0.0) n (%)
  Best overall response: CRi: 0 (0.0) n (%)
  Best overall response: Discontinued prior to first assessment: 0 (0.0) n (%)
  Best overall response: MR: 0 (0.0) n (%)
  Best overall response: PD: 0 (0.0) n (%)
  Best overall response: PR: 1 (50.0) n (%)
  Best overall response: PR‐L: 0 (0.0) n (%)
  Best overall response: Stable disease: 1 (50.0) n (%)
  Best overall response: VGPR: 0 (0.0) n (%)
  Complete response rate: 0 (0.0) n (%)
  Overall response rate: 1 (50.0) n (%)
  Partial response rate (PR or better): 1 (50.0) n (%)
All 44 patients
  complete response rate (CRR): 18.2%
  overall response rate (ORR): 52.3%
All patients
  median PFS: 16.4 months
All responders
  median DOR (PR‐L or better): 13.9 months
All subtypes, responders (n = 23)
  median time to response: 2.8 months
[1]
  Complete response rate: 2 (40.0) n (%)
  Overall response rate: 5 (100.0) n (%)
  Partial response rate (PR or better): 4 (80.0) n (%)
[2]
  Complete response rate: 1 (20.0) n (%)
  Overall response rate: 3 (60.0) n (%)
  Partial response rate (PR or better): 3 (60.0) n (%)
[3]
  Complete response rate: 3 (27.3) n (%)
  Overall response rate: 8 (72.7) n (%)
  Partial response rate (PR or better): 7 (63.6) n (%)
Part I, 160 mg BID, WM (n = 1)
  Complete response rate: 0 (0.0) n (%)
  Overall response rate: 0 (0.0) n (%)
  Partial response rate (PR or better): 0 (0.0) n (%)
[4]
  Complete response rate: 1 (25.0) n (%)
  Overall response rate: 4 (100.0) n (%)
  Partial response rate (PR or better): 4 (100.0) n (%)
Part I, 320 mg QD, NHL (n = 5)
  Complete response rate: 1 (20.0) n (%)
  Overall response rate: 3 (60.0) n (%)
  Partial response rate (PR or better): 3 (60.0) n (%)
[5]
  Complete response rate: 2 (20.0) n (%)
  Overall response rate: 8 (80.0) n (%)
  Partial response rate (PR or better): 8 (80.0) n (%)
Part I, 320 mg QD, WM (n = 1)
  Complete response rate: 0 (0.0) n (%)
  Overall response rate: 1 (100.0) n (%)
  Partial response rate (PR or better): 1 (100.0) n (%)
Patient 101 016, FL
  Study day at disease progression: Day 162
Patient 102 002, CLL
  Study day at disease progression: Day 672
Patient 102 004, WM
  BOR by investigator: Stable disease
  Study day at disease progression: Day 336
Patient 102 006, CLL
  BOR by investigator: PR‐L
  Study day at disease progression: Day 1345
Patients with CLL/SLL
  CRR: 33.3%
Total population
  median overall survival: not reached
